The species named for data set [1] is Homo sapiens. Put plainly: In vitro ability to inhibit the adhesion of neutrophil activated by tumor necrosis factor (alpha-TNF) to serum-coated plastic wells. The format is functional, organism-based. The essentials:
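Human blood PMN, isolated and RBC-lysed, at 4×10^6/mL were preincubated with compound (from 100× DMSO stocks) for 10 min at 37 °C in wells coated with 10% pooled human serum. TNF-α was then added to 0.6 nM and adherence run for 20 min. Adherent cells quantitated by BCA protein assay. Seven dilutions in duplicate gave IC50, averaged over at least three experiments ± SEM.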

The nature of data set [2]: (§1) LD50 value for polymorphonuclear granulocytes was determined. The data set is classed as ADME. As to conditions: human, read-out: LD50 (the source's name). The essentials: (§2)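 Viability read-out for LD50: human PMN (isolated from heparinised blood of unmedicated volunteers) or endothelial cell suspension in phenol red-free medium, with compound, incubated in serum-coated wells for 30 min at 37 °C. Calcein AM (added as 2 μM solution in HBSS++) for a further 30 min. Fluorescence read at ex/em 485/535 nm from live-cell esterase cleavage.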

Data set [3] is described as follows: In vitro ability to inhibit adherence of activated polymorphonuclear granulocytes to endothelial cells using IFN gamma-(HUVEC) assay was determined. As to conditions: Homo sapiens.
Data set [4] can be described thus: LD50 value for endothelial cells was determined. The data set is classed as ADME, cell-based, Endothelial cell. As to conditions: human, read-out: LD50 (the source's name). The essentials: as §2
The species entered for data set [5] is Homo sapiens. The data set can be described thus: In vitro ability to inhibit the adhesion of neutrophil activated by platelet activating factor (PAF) to serum-coated plastic wells was determined. The format is functional. The procedure, abridged:
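Human blood PMN, isolated and RBC-lysed, at 4×10^6/mL were preincubated with compound (from 100× DMSO stocks) for 10 min at 37 °C in wells coated with 10% pooled human serum. PAF was then added to 1 μM and adherence run for 10 min. Adherent cells quantitated by BCA protein assay. Seven dilutions in duplicate gave IC50, averaged over at least three experiments ± SEM.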

Data set [6] in a line: as §1. As to conditions: Homo sapiens; read-out: LD50 (the source's name). The format is functional. The essentials: as §2

In the case of `O=C(Nc1ccc(C(=O)O)cc1)OCCC1c2ccccc2-c2ccccc21`, half-maximal inhibition in the data set filed under Homo sapiens [1] (IC50) required 30 µM. In the case of `O=C(O)c1ccc(OCCCC2c3ccccc3-c3ccccc32)cc1`, the CC50 was 281 µM in data set [2] and greater than 1000 µM in data set [4]. Moreover, the results for the IC50 (in the data set filed under Homo sapiens [1]; in data set [3]; in the data set filed under Homo sapiens [5]) were 15.6 µM, 23.2 µM and 36.4 µM, respectively. For `O=C(O)c1cccc(OCCCCCC2c3ccccc3-c3ccccc32)c1`, the IC50 in the data set listed under Homo sapiens [1] was 5.23 µM. On to `O=C(O)c1ccccc1OCCCC1c2ccccc2-c2ccccc21`, for which, in the data set listed under Homo sapiens [1], the IC50 came out at 55.4 µM. On the same count and under the same terms, with `O=C(O)CCCCCC1c2ccccc2-c2ccccc21` the figure was 55.2 µM. The compound `O=C(O)c1ccc(C2c3ccccc3-c3ccccc32)cc1` registered an IC50 in the data set filed under Homo sapiens [1] of 81.6 µM. Still for that read-out and setting: with `O=C(O)CCC1c2ccccc2-c2ccccc21` the figure was greater than 200 µM; with `O=C(O)c1cccc(OCCC2c3ccccc3-c3ccccc32)c1`, 31 µM; with `O=C(Nc1ccccc1C(=O)O)OC1c2ccccc2-c2ccccc21`, 19 µM. Still for that read-out and setting: to `CC(C)C[C@H](NC(=O)OCC1c2ccccc2-c2ccccc21)C(=O)O` belongs 78 µM; to `O=C(O)CCCC1c2ccccc2-c2ccccc21`, 97 µM. With `Cc1ccc2c(c1)C(COC(=O)N[C@@H](CC(C)C)C(=O)O)c1cc(C)ccc1-2`, the CC50 in data set [2] amounted to 343 µM; in data set [4], 354 µM. Besides, the IC50 in the data set filed under Homo sapiens [1] was found to be 41.7 µM; in data set [3] it was 117 µM; in the data set filed under Homo sapiens [5], 31.7 µM.

`O=C(O)c1cccc(OCCCCC2c3ccccc3-c3ccccc32)c1` came in with an IC50 in the data set listed under Homo sapiens [1] of 6.6 µM. As to `O=C(O)c1ccc(CC2c3ccccc3-c3ccccc32)cc1`, the CC50 was 306 µM in data set [2] and greater than 1000 µM in data set [4]. The 50% inhibitory concentration (IC50) in the data set filed under Homo sapiens [1] turned out to be 27.6 µM; in data set [3] it was 91.2 µM; in the data set filed under Homo sapiens [5] it was 17.8 µM. On to `O=C(O)C(CCCCC1c2ccccc2-c2ccccc21)Cc1ccccc1` (stereo unspecified), for which the CC50 in data set [2] was found to be 79 µM; in data set [4], 72 µM. For the same compound, the IC50 in the data set filed under Homo sapiens [1] was determined as 6 µM; in data set [3], 10.2 µM. As to `O=C(N[C@@H](Cc1ccccc1)C(=O)O)OCC1c2ccccc2-c2ccccc21`, in the data set listed under Homo sapiens [1], the IC50 was 58 µM. Regarding `O=C(O)c1ccc(OCCCCC2c3cc(Cl)ccc3-c3ccc(Cl)cc32)cc1`, the IC50 in the data set filed under Homo sapiens [1] came out at 8.1 µM. Take `O=C(O)CCCCCCCCCC1c2ccccc2-c2ccccc21`: half-maximal inhibition in the data set filed under Homo sapiens [1] (IC50) was put at 11.6 µM. The IC50 values of the last two compounds are within 1.5-fold of each other. Same read-out and setting: to `O=C(O)CCCCCCCC1c2ccccc2-c2ccccc21` belongs 32.2 µM; to `O=C(O)c1ccccc1OCCCCCC1c2ccccc2-c2ccccc21`, 15.8 µM. Still for that read-out and setting: to `CC(C)(C)c1ccc2c(c1)C(CCCCOc1ccc(C(=O)O)cc1)c1cc(C(C)(C)C)ccc1-2` belongs 8 µM; to `O=C(O)C1c2ccccc2-c2ccccc21`, greater than 200 µM. On the same count and under the same terms, with `CC(C)(C)c1ccc2c(c1)C(Cc1ccc(C(=O)O)cc1)c1cc(C(C)(C)C)ccc1-2` the figure was greater than 200 µM; with `O=C(Nc1ccc(C(=O)O)cc1)OC1c2ccccc2-c2ccccc21`, 30 µM. Compound `O=C(O)c1ccc(CC2c3cc(Cl)ccc3-c3ccc(Cl)cc32)cc1` returned a half-inhibitory concentration (IC50) in the data set listed under Homo sapiens [1] of 29.1 µM. This IC50 and that of the compound before are within 1.5-fold of each other. With `O=C(Nc1ccc(C(=O)O)cc1)OCCC1c2cc(Cl)ccc2-c2ccc(Cl)cc21`, the CC50 in data set [6] is 62.5 µM; in data set [4], 82.3 µM. Besides, the IC50 in the data set filed under Homo sapiens [1] is 9.8 µM; in data set [3], 26.1 µM; in the data set filed under Homo sapiens [5], 17.8 µM.

For the compound `O=C(O)c1ccccc1OCCC1c2ccccc2-c2ccccc21`, in the data set filed under Homo sapiens [1], the IC50 was 73.3 µM. Same read-out and setting: with `O=C(O)c1ccc(OCCC2c3ccccc3-c3ccccc32)cc1` the figure was 14 µM. Same read-out and setting: to `O=C(O)CCCCC1c2ccccc2-c2ccccc21` belongs 87 µM. As to `O=C(O)c1ccc(OCCCCC2c3ccccc3-c3ccccc32)cc1`, the figures for the CC50 in data set [2] and in data set [4] were 113 µM and greater than 1000 µM, respectively. In addition, the results for the IC50 (in the data set filed under Homo sapiens [1]; in data set [3]; in the data set listed under Homo sapiens [5]) were 7.53 µM, 19.8 µM and 5.2 µM, respectively. As to `O=C(O)c1cccc(OCCCC2c3ccccc3-c3ccccc32)c1`, half-maximal inhibition in the data set listed under Homo sapiens [1] (IC50) was put at 13.8 µM. On to `O=C(O)c1ccc(OCCCCCC2c3ccccc3-c3ccccc32)cc1`, for which the CC50 in data set [2] was 295 µM; in data set [4] it was greater than 1000 µM. Moreover, the IC50 in the data set listed under Homo sapiens [1] is 7.13 µM; in data set [3], 48.2 µM; in the data set filed under Homo sapiens [5], 11.7 µM.

As to `O=C(O)CC1c2ccccc2-c2ccccc21`, the IC50 in the data set listed under Homo sapiens [1] was greater than 200 µM. Take `O=C(Nc1ccc(C(=O)O)cc1)OCC1c2ccccc2-c2ccccc21`: in the data set filed under Homo sapiens [1], the 50% inhibitory concentration (IC50) is greater than 500 µM.

For orientation: IC50 means the midpoint of a concentration-inhibition curve. Low readings indicate inhibition by little substance, high ones a need for much substance.

These data come from ChEMBL document CHEMBL1128354, “Fluorenylalkanoic and benzoic acids as novel inhibitors of cell adhesion processes in leukocytes” (J Med Chem, 1995).
